According to ChEMBL document CHEMBL3414514, “Synthesis and pharmacological evaluation of novel bisindole derivatives bearing oximes moiety: identification of novel proapoptotic agents” (Eur J Med Chem, 2015):
Activity calls are given as the source filed them. The calls are words filed in the database; no cut-off is given here.

Legend:
T-24 [1] = test: Induction of apoptosis in human T24 cells assessed as cell budding at 5 to 20 uM after 24 hrs by AO/EB staining-based fluorescence microscopic analysis relative to control; type: functional
T-24 [2] = test: Induction of apoptosis in human T24 cells assessed as necrotic cells at 5 to 20 uM after 24 hrs by AO/EB staining-based fluorescence microscopic analysis; type: functional, cell-based
In short: (§1)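 T24 cells seeded at 5 × 10^4 cells/mL on cover slips. Medium was replaced with fresh medium containing 10% FBS and compound at 5, 10 or 20 µM for 24 h. Cover slips were inverted onto AO/EB stain and viewed by fluorescence microscopy. Live cells score uniform green, early apoptotic green-yellow, late apoptotic orange, and necrotic orange without condensed chromatin. Untreated cells served as control.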

T-24 [3] = test: Induction of apoptosis in human T24 cells assessed as membrane blebbing at 5 to 20 uM after 24 hrs by AO/EB staining-based fluorescence microscopic analysis relative to control; type: functional, cell-based; in short: as §1
[4] = Cytotoxicity against human SPCA2 cells after 2 days by MTT assay; type: functional, cell-based; conditions: SPCA2, 48 h
In short: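 Cells grown in medium with 10% heat-inactivated FBS at 37 C under 5% CO2. Compounds dissolved in medium with 1% DMSO; controls received 1% DMSO. After 2 days, MTT (10 mg/mL) added for 4 h, formazan dissolved in DMSO and absorbance read at 570/630 nm. Survival taken relative to negative control; IC50 by Bliss method (n = 5), at least three independent experiments.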

[5] = Cell cycle arrest in human T24 cells assessed as increase in p53 level after 24 hrs by Western blotting analysis; type: functional, cell-based; conditions: T-24
In short: (§2)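 T24 cells treated at […] for 24 h and lysed in ice-cold RIPA buffer with protease inhibitors and NaF. Protein measured by Bradford; 30 micrograms per lane run on 12% SDS-PAGE and transferred to PVDF. Blocked 2 h at room temperature, primary antibody overnight at 4 C, HRP secondary (1:2000) 1 h, chemiluminescence detection.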

[6] = Cell cycle arrest in human T24 cells assessed as reduction in CDK2 level after 24 hrs by Western blotting analysis; type: functional, cell-based; conditions: T-24; in short: as §2
[7] = Cell cycle arrest in human T24 cells assessed as accumulation at G1 phase at 20 uM after 48 hrs by Rnase A/propidium iodide staining-based flow cytometry (reference value: 34.43%); type: functional; conditions: T-24
[8] = Cell cycle arrest in human T24 cells assessed as reduction in Cyclin E level after 24 hrs by Western blotting analysis; type: functional, cell-based; conditions: T-24; in short: as §2
[9] = Induction of apoptosis in human T24 cells assessed as cytC upregulation at IC50 after 24 hrs by qRT-PCR analysis relative to control; type: functional, cell-based; conditions: T-24
T-24 [10] = test: Induction of apoptosis in human T24 cells assessed as late apoptotic cells at 5 uM after 24 hrs by annexin-V-FITC/propidium iodide staining-based flow cytometry (reference value: 2.08%); type: functional

## COc1ccc2c(c1)/C(=N\O)C(c1c[nH]c3ccc(OC)cc13)=N2
T-24 [1]
  Activity: Active
T-24 [2]
  Activity: inactive
T-24 [3]
  Activity: Active
[4]
  IC50: 7.73 µM
[5]
  Activity: Dose-dependent effect
[6]
  Activity: Dose-dependent effect
[7]
  Activity: 66.9%
[8]
  Activity: Dose-dependent effect
[9]
  fold change (FC): 8.09
T-24 [10]
  Activity: 6.03%
